Results from ChEMBL document CHEMBL5260824, “9-Deazapurines as Broad-Spectrum Inhibitors of the ABC Transport Proteins P-Glycoprotein, Multidrug Resistance-Associated Protein 1, and Breast Cancer Resistance Protein” (J Med Chem, 2017).

Columns and labels:
[1] = Sensitization of human A2780 ADR cells expressing P-gp assessed as maximal sensitivity at 10 uM relative to control; type: functional
Summary of the method: (§1)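 Resistant lines were exposed to daunorubicin (A2780/ADR, H69AR) or SN-38 (MDCK II BCRP) over 10 nM–10 µM final, with or without modulator, for 72 h. Viability was read by MTT. Potentiation factor is GI50 without modulator over GI50 with modulator. Maximal sensitization is pf at 10 µM divided by the native resistance factor, in percent.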

[2] = Reversal of drug resistance in dog MDCK-II-BCRP cells expressing BCRP; type: functional, cell-based, Canis lupus familiaris
Summary of the method: (§2)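 Cells seeded per well (A2780/ADR 8,000; H69AR 20,000; MDCK II BCRP 3,000) with test compound at 1, 10 or 100 µM solutions added before cells. Daunorubicin (P-gp, MRP1) or SN-38 (BCRP) added to final 10 nM–10 µM. 72 h at 37 °C, then MTT viability read at 570 nm. GI50 from variable-slope nonlinear fits, compared with parental lines; three independent experiments in duplicate.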

BCRP (ABCG2) = target: T1, BCRP (ABCG2) (Homo sapiens, UniProt Q9UNQ0); experiment: Inhibition of BCRP (unknown origin) expressed in dog MDCK-II cells at 10 uM using pheophorbide A as substrate preincubated for 20 mins followed by substrate addition and measured after 120 mins by flow cytometry analysis relative to control; type: cell-based; conditions: probe pheophorbide A
T1 sequence (Q9UNQ0 whole entry): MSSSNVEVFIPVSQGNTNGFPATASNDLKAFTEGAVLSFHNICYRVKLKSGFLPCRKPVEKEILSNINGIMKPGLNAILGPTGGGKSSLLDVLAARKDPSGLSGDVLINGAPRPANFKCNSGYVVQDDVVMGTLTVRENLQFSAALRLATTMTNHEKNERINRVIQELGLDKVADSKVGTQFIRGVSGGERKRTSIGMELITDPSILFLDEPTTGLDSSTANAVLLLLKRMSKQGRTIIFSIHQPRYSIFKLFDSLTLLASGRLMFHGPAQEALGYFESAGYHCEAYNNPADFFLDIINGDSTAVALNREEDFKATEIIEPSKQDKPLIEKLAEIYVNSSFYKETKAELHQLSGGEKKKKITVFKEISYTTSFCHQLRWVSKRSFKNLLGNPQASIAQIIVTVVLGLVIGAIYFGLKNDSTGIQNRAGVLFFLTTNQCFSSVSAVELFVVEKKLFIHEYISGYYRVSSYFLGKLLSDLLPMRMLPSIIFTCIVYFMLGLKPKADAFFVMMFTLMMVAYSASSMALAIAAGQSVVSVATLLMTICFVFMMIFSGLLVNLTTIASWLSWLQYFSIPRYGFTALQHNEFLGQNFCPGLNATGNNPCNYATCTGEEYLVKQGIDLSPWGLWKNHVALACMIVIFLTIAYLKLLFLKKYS
Summary of the method: (§3)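 MDCK II cells transfected with human wild-type BCRP cDNA C-terminally fused to GFP, grown in DMEM/10% FBS. About 45,000 cells per well preincubated 20 min at 37 °C, 5% CO2 with compound (100 nM–100 µM added solutions), then pheophorbide A (5 µM solution added) for 120 min to steady state. Resuspended; flow cytometry, 488 nm excitation, FL3 (≥670 nm); GFP in FL1. Reference inhibitor 24 at 10 µM = 100%.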

[3] = Potentiation factor, ratio of GI50 for daunorubicin resistant human A2780 ADR cells expressing P-gp cells to GI50 for reversal of daunorubicin resistance in human A2780 ADR cells assessed as daunorubicin GI50 at 1 uM by MTT assay (reference value: 1 uM); type: functional
Summary of the method: (§4)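 Reversal assay: resistant lines (A2780/ADR, H69AR, MDCK II BCRP) and parental lines seeded as for MTT assay with modulator solutions of 1, 10 and 100 µM added (final 0.1, 1, 10 µM) and daunorubicin (P-gp, MRP1) or SN-38 (BCRP) at final 10 nM–10 µM. 72 h, MTT read-out; GI50 by variable-slope fit. Resistance factor = resistant/sensitive GI50; potentiation factor = GI50 without/with modulator.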

[4] = Reversal of Daunorubicin resistance in human A2780 ADR cells assessed as Daunorubicin GI50 at 0.1 uM measured for 72 hrs by MTT assay; type: functional; summary of the method: as §4
H69AR [5] = experiment: Sensitization of human NCI-H69AR cells expressing MRP1 assessed as maximal sensitivity at 10 uM relative to control; type: functional; summary of the method: as §1
[6] = Potentiation factor, ratio of GI50 for SN-38 resistant dog MDCK-II-BCRP cells expressing BCRP cells to GI50 for reversal of SN-38 resistance in dog MDCK-II-BCRP cells assessed as SN-38 GI50 at 0.1 uM (reference value: 1 uM); type: functional, Canis lupus familiaris; summary of the method: as §4
H69AR [7] = experiment: Reversal of drug resistance in human NCI-H69AR cells expressing MRP1; type: functional, cell-based; summary of the method: as §2
H69AR [8] = experiment: Potentiation factor, ratio of GI50 for daunorubicin resistant human NCI-H69AR cells expressing MRP1 cells to GI50 for reversal of daunorubicin resistance in human NCI-H69AR cells assessed as daunorubicin GI50 at 0.1 uM (reference value: 1 uM); type: functional; summary of the method: as §4
[9] = Antiproliferative activity against dog MDCK-II-BCRP cells assessed as reduction in cell viability measured for 72 hrs bt MTT assay; type: functional; conditions: Canis lupus familiaris
[10] = Reversal of SN-38 resistance in dog MDCK-II-BCRP cells assessed as SN-38 GI50 at 10 uM measured for 72 hrs by MTT assay; type: functional; conditions: Canis lupus familiaris; summary of the method: as §4
[11] = Potentiation factor, ratio of GI50 for daunorubicin resistant human A2780 ADR cells expressing P-gp cells to GI50 for reversal of daunorubicin resistance in human A2780 ADR cells assessed as daunorubicin GI50 at 0.1 uM (reference value: 1 uM); type: functional; summary of the method: as §4
H69AR [12] = experiment: Reversal of Daunorubicin resistance in human NCI-H69AR cells assessed as Daunorubicin GI50 at 1 uM measured for 72 hrs by MTT assay; type: functional; summary of the method: as §4
[13] = Reversal of SN-38 resistance in dog MDCK-II-BCRP cells assessed as SN-38 GI50 at 0.1 uM measured for 72 hrs by MTT assay; type: functional; conditions: Canis lupus familiaris; summary of the method: as §4
[14] = target: T2, Broad substrate specificity ATP-binding cassette transporter ABCG2 (Homo sapiens, UniProt Q9UNQ0); experiment: Inhibition of BCRP (unknown origin) expressed in dog MDCK-II cells using pheophorbide A as substrate preincubated for 20 mins followed by substrate addition and measured after 120 mins by flow cytometry analysis; type: cell-based; summary of the method: as §3
T2 sequence (Q9UNQ0 whole entry): T1 sequence (Q9UNQ0 whole entry)

[15] = Reversal of Daunorubicin resistance in human A2780 ADR cells assessed as Daunorubicin GI50 at 1 uM measured for 72 hrs by MTT assay; type: functional; summary of the method: as §4
H69AR [16] = experiment: Potentiation factor, ratio of GI50 for daunorubicin resistant human NCI-H69AR cells expressing MRP1 cells to GI50 for reversal of daunorubicin resistance in human NCI-H69AR cells assessed as daunorubicin GI50 at 10 uM (reference value: 1 uM); type: functional; summary of the method: as §4
H69AR [17] = experiment: Reversal of Daunorubicin resistance in human NCI-H69AR cells assessed as Daunorubicin GI50 at 0.1 uM measured for 72 hrs by MTT assay; type: functional; summary of the method: as §4

## N#Cc1cn(CCCc2ccccc2)c2c(N3CCN(CCc4c[nH]c5ccccc45)CC3)ncnc12
[1]
  Activity: 24%
[2]
  EC50: 478 nM
BCRP (ABCG2)
  inhibition at 2 h, 10 µM: > 25%
[3]
  RatioGI50: 9.8
[4]
  GI50: 286 nM
H69AR [5]
  Activity: 81%
[6]
  PF: 1.9
H69AR [7]
  EC50: 959 nM
H69AR [8]
  PF: 1.8
[9]
  GI50: 23200 nM
[10]
  GI50: 61 nM
[11]
  PF: 2
H69AR [12]
  GI50: 1170 nM
[13]
  GI50: 916 nM
[14]
  IC50: 1690 nM
[15]
  GI50: 58 nM
H69AR [16]
  PF: 8.6
H69AR [17]
  GI50: 2100 nM
